TRPC4 block – inhibitors of mouse TRPC4 channel, primary screen, Fluo4 calcium, HEK293 TRPC4beta/mu-opioid cells; Short transient receptor potential channel 4 (Mus musculus), Q9QUQ5; DAMGO-evoked Fluo4 calcium flux; stronger effect = lower value; B-score at 10 µM; hit rate 0.39% among 300,000; AID 2247, 2010;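 active = B-score over 3 SD under the library average, no early fluorescence shift, positive overall ratio signal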
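Test system – stable TRPC4beta/mu-opioid receptor HEK293 cells · Probe or stimulus – DAMGO, a submaximal dose followed by a maximal one · Dosing – one concentration per compound · Signal – Fluo4 calcium fluorescence by kinetic imaging, 5 s 1 Hz baseline · Evaluation – per-well B score of integrated baseline-normalized Fluo4 ratio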
TRPC4 potent – positive allosteric modulators of TRPC4, primary screen, cell-based, mouse TRPC4beta, HEK293 mu-opioid, Fluo-4 calcium; Short transient receptor potential channel 4 (Mus musculus), Q9QUQ5; DAMGO EC20, Fluo-4 Ca2+ flux; stronger effect = higher value; B-score at 10 µM; hit rate 0.42% among 310,000;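 active = B-score of calcium response area above 5 SD of library B-scores, with initial fluorescence ratio within 5 SD of library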;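 note: B-score of integrated fluorescence ratio over time as area under calcium response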
TRPC6 act – mouse TRPC6 channel activators, primary screen, cell-based, HEK293, membrane potential dye; Short transient receptor potential channel 6 (Mus musculus), Q61143; HEK293-TRPC6 membrane potential dye fluorescence; stronger effect = higher value; hit rate 0.13% among 310,000; B-score at 10 µM;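 active = B-score of the integrated fluorescence ratio above library mean plus 3 SD, and starting fluorescence ratio within library mean plus 5 SD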;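 note: higher score means more depolarization so channel activation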
Target sequence (Q61143 whole entry, looked up): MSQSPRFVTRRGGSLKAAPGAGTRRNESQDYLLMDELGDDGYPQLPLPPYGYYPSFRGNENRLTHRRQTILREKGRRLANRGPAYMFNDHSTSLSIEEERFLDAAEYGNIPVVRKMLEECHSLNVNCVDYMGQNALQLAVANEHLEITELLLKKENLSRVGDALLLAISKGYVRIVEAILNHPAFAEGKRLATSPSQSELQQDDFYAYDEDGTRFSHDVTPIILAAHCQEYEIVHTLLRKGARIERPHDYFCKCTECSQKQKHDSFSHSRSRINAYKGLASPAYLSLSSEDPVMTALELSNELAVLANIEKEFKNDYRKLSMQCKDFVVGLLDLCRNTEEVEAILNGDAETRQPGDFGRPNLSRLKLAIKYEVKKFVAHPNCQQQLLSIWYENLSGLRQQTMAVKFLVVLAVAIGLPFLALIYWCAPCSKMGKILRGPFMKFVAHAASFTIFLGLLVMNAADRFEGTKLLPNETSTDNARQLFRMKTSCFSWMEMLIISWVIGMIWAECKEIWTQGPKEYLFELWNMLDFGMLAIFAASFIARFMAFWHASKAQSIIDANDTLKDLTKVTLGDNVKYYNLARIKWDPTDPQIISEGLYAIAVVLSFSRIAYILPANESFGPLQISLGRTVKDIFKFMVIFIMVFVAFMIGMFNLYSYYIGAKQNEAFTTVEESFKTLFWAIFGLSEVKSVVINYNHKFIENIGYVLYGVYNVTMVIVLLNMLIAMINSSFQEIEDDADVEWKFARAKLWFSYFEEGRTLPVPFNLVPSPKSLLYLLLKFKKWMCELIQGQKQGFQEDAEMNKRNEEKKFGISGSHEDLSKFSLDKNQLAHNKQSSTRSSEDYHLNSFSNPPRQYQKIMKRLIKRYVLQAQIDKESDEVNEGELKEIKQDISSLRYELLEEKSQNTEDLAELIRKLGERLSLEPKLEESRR
TRPC4 agonist – activators of mouse TRPC4 channel, primary screen, Fluo4 calcium, HEK293 TRPC4beta/mu-opioid cells. Fluo4 calcium fluorescence; stronger effect = higher value. Short transient receptor potential channel 4 (Mus musculus), Q9QUQ5. hit rate 0.49% among 310,000. B-score at 10 µM. AID 2237, 2010;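 active = B-score above 5 SD of library B-scores, and initial fluorescence ratio not above library mean plus 5 SD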;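 note: positive B-score marks a calcium rise read as TRPC4 activation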
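Technique: kinetic Fluo4 calcium fluorescence; Test system: TRPC4beta and mu-opioid receptor HEK293 stable cells; Measure: B-scored integrated calcium fluorescence ratio; Benchmarks: low control buffer alone, high control maximal DAMGO; Schedule: 45 min room-temperature Fluo4 loading, 110 s read.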
TRPC6 inh – mouse TRPC6 channel inhibitors, primary screen, cell-based, HEK293, membrane potential dye; Short transient receptor potential channel 6 (Mus musculus), Q61143; ACh-evoked depolarization; stronger effect = lower value; B-score at 10 µM; hit rate 1.1% among 310,000;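 active = B-score under library mean minus 3 SD, initial fluorescence not abnormally high, positive integrated signal ratio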;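 note: B-score derived from integrated fluorescence ratio over the kinetic read; more negative B-score means stronger inhibition of depolarization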
Starred values were filed as active, the others as inactive. This is a sample that favours compounds with a hit; in the whole collection about 2.3% have one here.

How did O=C(C[n+]1cc(-c2ccc(Cl)c(Cl)c2)n2c1CCC2)N1c2ccccc2Sc2ccccc21 do in these assays?
TRPC4 block: -6*; TRPC4 potent: inactive; TRPC6 act: inactive; TRPC4 agonist: inactive; TRPC6 inh: inactive

Results for Clc1ccc(OCc2nn3c(C4CCCCC4)nnc3s2)cc1 ?
TRPC4 block: inactive; TRPC4 potent: 13*; TRPC6 act: inactive; TRPC4 agonist: inactive; TRPC6 inh: inactive

Results for O=C(NCc1ccccc1)C1=C[C@H](c2ccc(Br)cc2)C[C@H](OCc2ccc(CO)cc2)O1 ?
TRPC4 block: inactive; TRPC4 potent: 15*; TRPC6 act: inactive; TRPC4 agonist: inactive; TRPC6 inh: inactive

Results for Cc1ccc(-c2cc3nn(-c4ccccc4)c(N)c3c(=O)o2)cc1 ?
TRPC4 block: inactive; TRPC4 potent: inactive; TRPC6 act: inactive; TRPC4 agonist: inactive; TRPC6 inh: inactive

How did Cc1cc(N2CCOCC2)nc2ccc(NC(=O)CCC(=O)N3CCN(c4ccc(F)cc4)CC3)cc12 do in these assays?
TRPC4 block: inactive; TRPC4 potent: inactive; TRPC6 act: inactive; TRPC4 agonist: inactive; TRPC6 inh: inactive

How did CCCOc1ccc(C(O)(CCC)CCN2CCCCC2)cc1 (stereo not given) do in these assays?
TRPC4 block: inactive; TRPC4 potent: inactive; TRPC6 act: inactive; TRPC4 agonist: inactive; TRPC6 inh: inactive

Results for COc1ccc(C(CNC(=O)c2oc3ccc(OC)cc3c2C)N2CCCC2)cc1 (stereo not given) ?
TRPC4 block: inactive; TRPC4 potent: inactive; TRPC6 act: inactive; TRPC4 agonist: 72*; TRPC6 inh: inactive

Results for O=C(Nc1nnc(-c2ccccc2Cl)o1)c1nc2ccccc2s1 ?
TRPC4 block: inactive; TRPC4 potent: inactive; TRPC6 act: inactive; TRPC4 agonist: 185*; TRPC6 inh: inactive

How did CCCCNCCOc1ccccc1-c1ccccc1 do in these assays?
TRPC4 block: -6*; TRPC4 potent: inactive; TRPC6 act: inactive; TRPC4 agonist: inactive; TRPC6 inh: inactive

How did O=C(NNC(=S)NC(=O)c1ccccc1[N+](=O)[O-])c1ccccc1Cl do in these assays?
TRPC4 block: inactive; TRPC4 potent: inactive; TRPC6 act: inactive; TRPC4 agonist: inactive; TRPC6 inh: inactive

Results for CCCN1CCC(NC(=O)Nc2ccc(F)cc2F)CC1 ?
TRPC4 block: inactive; TRPC4 potent: inactive; TRPC6 act: inactive; TRPC4 agonist: 43*; TRPC6 inh: inactive

Results for Oc1c(CN2CCCCC2)cc(Br)c2cccnc12 ?
TRPC4 block: -7*; TRPC4 potent: inactive; TRPC6 act: inactive; TRPC4 agonist: inactive; TRPC6 inh: inactive

Results for CCCn1c(N2CCN(Cc3ccc(Cl)cc3)CC2)nc2ccccc21 ?
TRPC4 block: inactive; TRPC4 potent: inactive; TRPC6 act: inactive; TRPC4 agonist: inactive; TRPC6 inh: inactive

Results for Cc1cc(OCC(=O)NNC(=S)NC(=O)c2ccc(Br)o2)ccc1Cl ?
TRPC4 block: inactive; TRPC4 potent: 16*; TRPC6 act: inactive; TRPC4 agonist: inactive; TRPC6 inh: inactive

How did CNCC(=O)Nc1ccc(Cl)c(C(F)(F)F)c1 do in these assays?
TRPC4 block: inactive; TRPC4 potent: 28*; TRPC6 act: inactive; TRPC4 agonist: inactive; TRPC6 inh: inactive

Results for CC(=O)Nc1ccc(NC(=O)CSc2nnc(-c3cc(C)[nH]n3)n2N)cc1 ?
TRPC4 block: inactive; TRPC4 potent: inactive; TRPC6 act: inactive; TRPC4 agonist: inactive; TRPC6 inh: inactive

Results for O=C(CC1=NCCNC(c2ccccc2)C1)c1ccccc1O (stereo not given) ?
TRPC4 block: inactive; TRPC4 potent: 10*; TRPC6 act: inactive; TRPC4 agonist: inactive; TRPC6 inh: inactive

Results for Cc1nc(N2CCN(c3ccccn3)CC2)c2c(C)c(C(=O)N3CCN(c4ccccc4F)CC3)sc2n1 ?
TRPC4 block: -9*; TRPC4 potent: inactive; TRPC6 act: inactive; TRPC4 agonist: inactive; TRPC6 inh: inactive
